# Experimental data taken from ChEMBL document CHEMBL4342521 (J Med Chem, 2020).
# The source made the active and inactive calls. The rule behind the calls is not given here.
# What was measured:
# RS4-11 = assay: Upregulation of P21WAF1/Cip1 protein expression in human RS4:11 cells harboring wild type p53/FLT3 at 50 to 200 nM after 24 hrs by Western blot analysis; assay type: functional, cell-based
# Method in brief: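 RS4;11 cells were cultured in RPMI-1640 with 10% FBS and HL-60 cells in IMDM with 20% FBS. Cells were plated at 1,500,000 per well, grown 12 h, then drug-treated. Lysis was in RIPA buffer with sonication and centrifugation, and loading was normalized by BCA. Lysates were run on 4–12% Bis-Tris gels in MES buffer and transferred, and membranes were probed overnight at 4 °C with 1/1000 primary antibodies.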
# UACC-257 = assay: Antiproliferative activity against human UACC257 cells assessed as reduction in cell viability after 48 hrs by CellTiter-Blue assay; assay type: functional; conditions: UACC-257, 48 h, read-out: LC50 (the source's name)
# Method in brief: (§1)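 NCI-60 panel lines grown in RPMI1640 with 10% FBS at 37 °C, 5% CO₂. Seeded at 5,000–10,000 cells/well and pre-incubated overnight. Exposed for 48 h to six 10-fold dilutions (top final 10 μM), with a time-zero plate read at dosing. CellTiter-Blue (0.125 mg/mL) for 2–4 h, fluorescence 560/590 nm, triplicate curves.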
# HL-60 [1] = assay: Induction of apoptosis in p53 null human HL60 cells harboring wild type FLT3 assessed as cleavage of pro-caspase 3 at 50 to 200 nM after 24 hrs by Western blot analysis; assay type: functional, cell-based
# Method in brief: (§2)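 Cells (1,500,000 per well) grown 12 h, then drug-treated as specified. Lysed in RIPA buffer, sonicated, centrifuged, protein normalized by BCA. Run on 4–12% Bis-Tris gels in MES, transferred, probed overnight at 4 °C with primary antibodies at 1/1000. Actin served as reference for LC3-II quantitation.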
# HL-60 [2] = assay: Antiproliferative activity agaisnt p53 null human HL60 cells at 10 uM after 48 hrs by CellTiter-blue assay; assay type: functional, cell-based
# DU-145 = assay: Antiproliferative activity against human DU145 cells assessed as reduction in cell viability after 48 hrs by CellTiter-Blue assay; assay type: functional; conditions: DU-145, 48 h, read-out: LC50 (the source's name)
# Method in brief: (§3)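 Cells grown in RPMI1640 with 10% FBS at 37 °C, 5% CO₂. 5,000–10,000 cells/well were pre-incubated overnight, and a time-zero CellTiter-Blue read was taken. Six 10-fold dilutions (top final 10 μM) were applied for 48 h, followed by 0.125 mg/mL CellTiter-Blue for 2–4 h. Resorufin fluorescence was read at ex 560/em 590 nm. […] Triplicates.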
# EKVX = assay: Antiproliferative activity against human EKVX cells assessed as reduction in cell viability after 48 hrs by CellTiter-Blue assay; assay type: functional; conditions: read-out: LC50 (the source's name); method in brief: as §3
# [3] = Mutagenecity in Salmonella typhimurium TA100 at 10 uM in presence of S9 liver homogenate after 2 to 3 days by mini-Ames test; assay type: toxicity; conditions: salmonella enterica subsp. enterica serovar typhimurium, s9, 10 µM
# Method in brief: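 Compound was tested at a final 10 μM undiluted plus four serial dilutions, with S9 mix and glucose/biotin/trace-histidine exposure solution, for 100 min at 37 °C. Reversion medium was added and cultures dispensed to 96 wells for 2–3 days at 37 °C. Yellow or partial-yellow wells were scored positive; 2-aminoanthracene was the positive control.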
# [4] = molecular target: Protein deacetylase HDAC6 (Homo sapiens) (UniProt Q9UBN7); assay: Inhibition of HDAC6 in human MV4-11 cells assessed as tubulin acetylation at 500 nM incubated for 3 hrs followed by compound washout and measured after 30 mins to 6 hrs by Western blot analysis; assay type: cell-based
# Method in brief: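 MV4-11 cells exposed for 3 h, drug washed out, then cultured drug-free for 30 min, 1, 3 or 6 h. Acetylation read by western blot; t = 0 taken right after the 3 h exposure.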
# HCT-116 = assay: Antiproliferative activity against human HCT116 cells assessed as reduction in cell viability after 48 hrs by CellTiter-Blue assay; assay type: functional; conditions: HCT-116, 48 h, read-out: LC50 (the source's name); method in brief: as §3
# Histone deacetylase 5 = Histone deacetylase 5 (Homo sapiens, UniProt Q9UQL6); assay: (§4) Inhibition of recombinant human HDAC5 using Boc-Lys (trifluoroacetyl)-AMC as substrate preincubated for 1 hr followed by substrate addition and measured after 2 hrs by fluorescence based micro plate reader analysis
# Method in brief: (§5)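 Recombinant enzyme was preincubated with serially varied inhibitor for 1 h at 30 °C. Boc-Lys(trifluoroacetyl)-AMC was then added to a final 50 μM and incubated 2 h at 30 °C. The reaction was stopped with developer containing trypsin and TSA, and fluorescence (ex 360/em 460 nm) was read 30 min later. Inhibition was taken relative to control wells and fitted to a variable-slope log(inhibitor) curve. Values are the mean of at least three experiments.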
# [5] = molecular target: Aminopeptidase N (Sus scrofa) (UniProt P15145); assay: Inhibition of porcine kidney microsomal APN at 10 uM using L-leucine-p-nitroanilide as substrate preincubated for 5 mins followed by substrate addition and measured after 30 mins by microplate reader analysis; assay type: subcellular; conditions: Sus scrofa domesticus
# Method in brief: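 Porcine kidney microsomal aminopeptidase (CD13) with test agent (final 50 and 10 μM; bestatin 10 μM as reference), 5 min, then L-leucine-p-nitroanilide added. Incubated 30 min at 37 °C; absorbance read at 405 nm.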
# Histone deacetylase 9 = Histone deacetylase 9 (Homo sapiens, UniProt Q9UKV0); assay: as §4, with “C-terminal His-tagged HDAC9 (604 to 1066 residues) expressed in baculovirus infected Sf9 cells” for “HDAC5”; method in brief: as §5
# MV4-11 [6] = assay: Induction of apoptosis in human MV4-11 cells assessed as cell death at 200 nM after 24 hrs in presence of 50 uM z-VAD by CellTiter-blue dye based spectrophotometric analysis; assay type: functional
# Method in brief: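 MV4-11 cells grown 12 h, then given 200 nM test agent alone or with z-VAD, chloroquine (5 μM) or wortmannin (100 nM) for 24 h. Viability by CellTiter-Blue (0.125 mg/mL, 2–4 h), resorufin fluorescence 560/590 nm, compared with t = 0 wells; n = 3.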
# MV4-11 [7] = assay: Down regulation of FTL3 in human MV4-11 cells harboring wild type p53/FLT3-ITD mutant at 50 to 200 nM after 24 hrs by Western blot analysis; assay type: functional, cell-based; method in brief: as §2
# A549 = assay: Antiproliferative activity against human A549 cells assessed as reduction in cell viability after 48 hrs by CellTiter-Blue assay; assay type: functional; conditions: A549, 48 h, read-out: LC50 (the source's name); method in brief: as §3
# MOLT-4 = assay: Antiproliferative activity against human MOLT4 cells assessed as reduction in cell viability after 48 hrs by CellTiter-Blue assay; assay type: functional; conditions: MOLT-4, 48 h, read-out: LC50 (the source's name); method in brief: as §3
# TK-10 = assay: Antiproliferative activity against human TK10 cells assessed as reduction in cell viability after 48 hrs by CellTiter-Blue assay; assay type: functional; conditions: TK-10, 48 h, read-out: LC50 (the source's name); method in brief: as §1
# MV4-11 [8] = assay: Inhibition of p53 degradation in human MV4-11 cells at 200 nM after 24 hrs in presence of 5 nM bortezomib by Western blot analysis; assay type: functional, cell-based; method in brief: as §2
# MV4-11 [9] = assay: Induction of pro caspase 3 cleavage in human MV4-11 cells at 200 nM after 24 hrs in presence of 5 nM bortezomib by Western blot analysis; assay type: functional, cell-based; method in brief: as §2
# Aminopeptidase N (Sus scrofa), sequence (P15145 whole entry): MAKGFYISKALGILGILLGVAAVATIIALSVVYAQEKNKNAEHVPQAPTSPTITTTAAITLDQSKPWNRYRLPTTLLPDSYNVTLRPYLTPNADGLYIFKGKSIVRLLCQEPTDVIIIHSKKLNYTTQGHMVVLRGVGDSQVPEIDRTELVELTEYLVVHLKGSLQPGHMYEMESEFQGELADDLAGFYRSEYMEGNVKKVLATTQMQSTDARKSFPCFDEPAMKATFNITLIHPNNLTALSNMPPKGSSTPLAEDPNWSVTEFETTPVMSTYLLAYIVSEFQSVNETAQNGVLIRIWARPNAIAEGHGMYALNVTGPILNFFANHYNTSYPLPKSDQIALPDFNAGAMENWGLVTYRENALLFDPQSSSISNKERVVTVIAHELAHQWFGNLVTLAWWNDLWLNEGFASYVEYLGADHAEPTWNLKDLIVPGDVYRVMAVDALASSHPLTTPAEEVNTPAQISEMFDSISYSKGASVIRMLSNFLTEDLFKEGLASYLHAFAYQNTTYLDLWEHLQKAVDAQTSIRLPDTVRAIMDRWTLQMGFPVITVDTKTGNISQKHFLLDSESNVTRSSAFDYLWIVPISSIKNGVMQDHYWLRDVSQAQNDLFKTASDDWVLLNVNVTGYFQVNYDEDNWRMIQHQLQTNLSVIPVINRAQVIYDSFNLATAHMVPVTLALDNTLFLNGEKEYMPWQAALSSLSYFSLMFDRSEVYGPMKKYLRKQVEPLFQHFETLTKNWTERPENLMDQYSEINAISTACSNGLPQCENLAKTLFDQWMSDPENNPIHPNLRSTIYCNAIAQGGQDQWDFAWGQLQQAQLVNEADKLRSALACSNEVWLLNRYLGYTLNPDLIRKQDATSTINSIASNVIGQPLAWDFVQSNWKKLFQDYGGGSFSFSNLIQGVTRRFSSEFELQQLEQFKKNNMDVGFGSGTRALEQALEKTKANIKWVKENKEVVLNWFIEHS
# Protein deacetylase HDAC6 (Homo sapiens), sequence (Q9UBN7 whole entry): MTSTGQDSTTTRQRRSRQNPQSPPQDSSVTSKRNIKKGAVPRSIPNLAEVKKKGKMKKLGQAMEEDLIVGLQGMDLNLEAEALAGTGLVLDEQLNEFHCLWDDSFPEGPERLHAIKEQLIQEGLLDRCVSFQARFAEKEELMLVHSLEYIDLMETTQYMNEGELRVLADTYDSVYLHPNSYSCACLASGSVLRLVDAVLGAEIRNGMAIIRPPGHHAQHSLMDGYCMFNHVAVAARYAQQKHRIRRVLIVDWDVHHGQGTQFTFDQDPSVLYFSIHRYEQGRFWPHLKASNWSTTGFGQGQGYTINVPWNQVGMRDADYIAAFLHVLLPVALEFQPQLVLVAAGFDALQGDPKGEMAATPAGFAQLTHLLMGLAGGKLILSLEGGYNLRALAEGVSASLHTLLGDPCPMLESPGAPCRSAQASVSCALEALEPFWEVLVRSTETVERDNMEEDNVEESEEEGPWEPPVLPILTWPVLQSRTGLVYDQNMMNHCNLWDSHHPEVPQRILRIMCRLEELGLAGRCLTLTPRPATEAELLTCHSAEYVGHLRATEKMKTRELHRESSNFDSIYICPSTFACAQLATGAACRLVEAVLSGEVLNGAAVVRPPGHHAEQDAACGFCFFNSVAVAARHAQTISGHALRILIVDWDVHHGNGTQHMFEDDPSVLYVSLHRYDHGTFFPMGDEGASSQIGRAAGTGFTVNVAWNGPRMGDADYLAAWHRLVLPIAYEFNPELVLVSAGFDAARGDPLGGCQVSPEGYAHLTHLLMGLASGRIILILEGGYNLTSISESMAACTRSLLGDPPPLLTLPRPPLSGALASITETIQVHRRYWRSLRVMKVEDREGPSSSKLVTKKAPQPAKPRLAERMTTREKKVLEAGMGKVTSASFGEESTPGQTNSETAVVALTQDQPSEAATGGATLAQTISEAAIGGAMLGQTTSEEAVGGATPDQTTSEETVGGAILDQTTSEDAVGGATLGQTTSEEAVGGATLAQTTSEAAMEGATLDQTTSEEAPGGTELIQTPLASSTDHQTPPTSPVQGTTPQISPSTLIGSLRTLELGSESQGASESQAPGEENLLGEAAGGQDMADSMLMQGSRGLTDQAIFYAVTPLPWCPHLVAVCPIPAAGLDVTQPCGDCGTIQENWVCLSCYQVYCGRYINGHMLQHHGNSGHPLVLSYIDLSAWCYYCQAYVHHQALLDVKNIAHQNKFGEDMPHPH
# Histone deacetylase 5, sequence (Q9UQL6 whole entry): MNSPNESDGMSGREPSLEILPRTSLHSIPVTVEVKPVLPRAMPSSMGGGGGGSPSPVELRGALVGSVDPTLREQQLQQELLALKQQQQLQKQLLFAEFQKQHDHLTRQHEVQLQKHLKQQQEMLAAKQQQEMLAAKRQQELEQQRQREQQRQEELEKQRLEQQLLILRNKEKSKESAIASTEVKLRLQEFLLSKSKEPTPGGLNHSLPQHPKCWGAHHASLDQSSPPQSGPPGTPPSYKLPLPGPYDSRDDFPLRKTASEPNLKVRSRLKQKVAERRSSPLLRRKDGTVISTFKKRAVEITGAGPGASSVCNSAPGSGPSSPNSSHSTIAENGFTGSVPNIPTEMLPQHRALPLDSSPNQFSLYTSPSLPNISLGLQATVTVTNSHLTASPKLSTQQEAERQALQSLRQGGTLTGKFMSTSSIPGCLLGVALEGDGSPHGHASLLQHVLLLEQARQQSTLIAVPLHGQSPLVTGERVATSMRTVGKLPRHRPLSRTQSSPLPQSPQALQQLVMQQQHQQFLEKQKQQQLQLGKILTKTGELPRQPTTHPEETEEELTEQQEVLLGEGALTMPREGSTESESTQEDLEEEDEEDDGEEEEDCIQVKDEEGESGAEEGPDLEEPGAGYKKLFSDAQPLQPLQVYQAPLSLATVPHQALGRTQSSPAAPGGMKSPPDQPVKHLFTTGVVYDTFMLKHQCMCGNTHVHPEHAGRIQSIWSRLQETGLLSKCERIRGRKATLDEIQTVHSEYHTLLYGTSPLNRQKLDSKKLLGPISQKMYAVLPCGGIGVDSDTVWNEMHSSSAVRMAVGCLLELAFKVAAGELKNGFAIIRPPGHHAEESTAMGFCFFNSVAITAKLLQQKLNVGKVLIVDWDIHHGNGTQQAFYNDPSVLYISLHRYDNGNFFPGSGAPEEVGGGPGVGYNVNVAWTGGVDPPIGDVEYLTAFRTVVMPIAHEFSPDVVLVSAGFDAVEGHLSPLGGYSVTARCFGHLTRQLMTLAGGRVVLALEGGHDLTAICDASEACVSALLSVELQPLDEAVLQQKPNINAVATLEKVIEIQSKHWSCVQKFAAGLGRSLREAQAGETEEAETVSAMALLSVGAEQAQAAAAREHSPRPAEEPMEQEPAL
# Histone deacetylase 9, sequence (Q9UKV0 whole entry, the tested form may be a part): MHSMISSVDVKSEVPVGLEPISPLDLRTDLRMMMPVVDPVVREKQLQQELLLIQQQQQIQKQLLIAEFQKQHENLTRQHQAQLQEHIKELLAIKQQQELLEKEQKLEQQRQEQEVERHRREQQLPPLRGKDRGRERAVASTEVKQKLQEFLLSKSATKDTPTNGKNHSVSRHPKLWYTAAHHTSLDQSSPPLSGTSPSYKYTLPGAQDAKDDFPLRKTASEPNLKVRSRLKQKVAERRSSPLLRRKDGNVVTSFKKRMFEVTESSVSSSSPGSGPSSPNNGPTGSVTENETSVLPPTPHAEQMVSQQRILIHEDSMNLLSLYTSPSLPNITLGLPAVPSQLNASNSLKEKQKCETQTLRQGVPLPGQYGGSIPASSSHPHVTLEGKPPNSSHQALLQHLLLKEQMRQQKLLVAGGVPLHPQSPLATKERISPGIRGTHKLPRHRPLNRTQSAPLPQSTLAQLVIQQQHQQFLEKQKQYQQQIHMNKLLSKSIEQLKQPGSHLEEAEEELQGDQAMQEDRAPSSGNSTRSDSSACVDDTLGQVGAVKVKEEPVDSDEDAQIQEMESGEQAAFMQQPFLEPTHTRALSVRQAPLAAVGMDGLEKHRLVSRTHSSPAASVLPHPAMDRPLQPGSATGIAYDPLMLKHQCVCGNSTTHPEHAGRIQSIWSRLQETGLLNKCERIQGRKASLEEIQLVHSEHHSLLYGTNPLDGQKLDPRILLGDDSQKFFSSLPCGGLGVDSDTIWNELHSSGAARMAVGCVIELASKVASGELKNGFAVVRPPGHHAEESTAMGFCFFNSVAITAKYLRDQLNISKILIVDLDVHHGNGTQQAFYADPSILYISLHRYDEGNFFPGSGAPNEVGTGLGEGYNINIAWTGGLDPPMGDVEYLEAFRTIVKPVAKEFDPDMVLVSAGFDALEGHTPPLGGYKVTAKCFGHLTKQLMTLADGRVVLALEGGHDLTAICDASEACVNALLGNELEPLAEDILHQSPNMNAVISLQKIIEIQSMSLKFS
structure (smiles),measurement,setting,value
CCCNNC(=O)/C=C/c1ccc(CNCCc2c(C)[nH]c3ccccc23)cc1.O=C(O)C(F)(F)F,Activity,RS4-11,Active
same,CC50,UACC-257,> 10 µM
same,Activity,HL-60 [1],inactive
same,Activity,HL-60 [2],Active
same,CC50,DU-145,> 10 µM
same,CC50,EKVX,> 10 µM
same,Activity,[3],Non-Toxic
same,inhibition,[4],inactive
same,CC50,HCT-116,0.879 µM
same,IC50,Histone deacetylase 5,> 10 µM
same,inhibition,[5],inactive
same,IC50,Histone deacetylase 9,> 10 µM
same,Activity,MV4-11 [6],inactive
same,Activity,MV4-11 [7],Active
same,CC50,A549,> 10 µM
same,CC50,MOLT-4,> 10 µM
same,CC50,TK-10,> 10 µM
same,inhibition,MV4-11 [8],Active
same,Activity,MV4-11 [9],Active
